Experimental data reported in ChEMBL document CHEMBL3526054, “Substituted imidazole of 5-fluoro-2-[4-[(2-phenyl-1H-imidazol-5-yl)methyl]-1-piperazinyl]pyrimidine Inactivates cytochrome P450 2D6 by protein adduction” (Drug Metab Dispos, 2011).

Columns and labels:
Cytochrome P450 2D6 [1] = biological target: T1, Cytochrome P450 2D6 (Homo sapiens, UniProt P10635); assay: Partition ratio of […] assessed as number of molecules of compound metabolized per molecule of inactivated enzyme after 60 mins by HPLC analysis; assay type: ADME; details: recombinant enzyme, 1 h
T1 sequence (P10635 whole entry): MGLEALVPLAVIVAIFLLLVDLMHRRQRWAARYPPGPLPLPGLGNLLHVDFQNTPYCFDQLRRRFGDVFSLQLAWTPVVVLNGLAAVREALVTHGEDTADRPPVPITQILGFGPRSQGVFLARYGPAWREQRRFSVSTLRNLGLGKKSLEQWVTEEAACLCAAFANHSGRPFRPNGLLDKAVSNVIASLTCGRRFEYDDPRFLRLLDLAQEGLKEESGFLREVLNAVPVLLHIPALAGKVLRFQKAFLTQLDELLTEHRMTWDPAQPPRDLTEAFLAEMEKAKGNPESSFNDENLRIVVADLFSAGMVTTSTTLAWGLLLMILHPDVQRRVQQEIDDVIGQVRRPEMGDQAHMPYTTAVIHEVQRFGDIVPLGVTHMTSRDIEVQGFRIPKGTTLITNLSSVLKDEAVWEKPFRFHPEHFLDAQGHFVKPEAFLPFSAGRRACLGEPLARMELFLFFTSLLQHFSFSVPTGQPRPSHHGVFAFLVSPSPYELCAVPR

Cytochrome P450 2D6 [2] = biological target: T1, Cytochrome P450 2D6; assay: Binding affinity to recombinant human CYP2D6 expressed in Escherichia coli co-expressing P450 reductase by spectral analysis; assay type: ADME; details: read-out: Ks
Outline: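 Purified recombinant CYP2D6 (from E. coli), 1 μM in 100 mM potassium phosphate pH 7.4, split between two cuvettes at room temperature. Ligand (0.05–16 μM, in water) titrated into the sample cuvette, solvent into the reference. Difference spectra recorded 350–500 nm. ΔA430–395 plotted against concentration. Ks obtained by nonlinear fit to the quadratic tight-binding equation.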

CYP2D6 [3] = biological target: T2, CYP2D6 (Homo sapiens, UniProt P10635); assay: (§1) Inhibition of catalytic activity of recombinant human CYP2D6 expressed in Escherichia coli co-expressing P450 reductase assessed as hydroxybufuralol activity at 16 uM after <15 mins by HPLC analysis in presence of NADPH; assay type: ADME; details: probe bufuralol (hydroxybufuralol formation)
T2 sequence (P10635 whole entry): as above

CYP2D6 [4] = biological target: T2, CYP2D6; assay: Inhibition of catalytic activity of recombinant human CYP2D6 expressed in Escherichia coli co-expressing P450 reductase assessed as loss of ability to bind CO at 16 uM after <15 mins by […] in presence of NADPH; assay type: ADME
Outline: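 Purified CYP2D6 (1 μM) reconstituted with 2 μM P450 reductase, 30 μM dilauroyl-PC, catalase and SOD in 100 mM KPi pH 7.4, with 16 μM compound and an NADPH-generating system. Incubated up to 25 min. Controls lacked compound or NADPH system. Quenched with detergent buffer. Reduced-CO difference spectrum read 400–500 nm; P450 from A450–A475 (91 mM⁻¹cm⁻¹), expressed relative to time 0.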

CYP2D6 [5] = biological target: T2, CYP2D6; assay: Inhibition of catalytic activity of recombinant human CYP2D6 expressed in Escherichia coli co-expressing P450 reductase assessed as loss of native heme in hemochrome at 16 uM after <15 mins by hemochrome assay in presence of NADPH; assay type: ADME
Outline: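 Purified CYP2D6 (1 μM) with 2 μM reductase, 30 μM dilauroyl-PC, catalase, SOD and 16 μM compound in 100 mM KPi pH 7.4, incubated 0–40 min with an NADPH-generating system. Controls lacked compound or NADPH system. Quenched in detergent buffer, then pyridine (22%) and NaOH (0.01 N, final) added. Dithionite-reduced spectrum 520–620 nm; heme from A557–A575 (32.4 mM⁻¹cm⁻¹), relative to time 0.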

CYP2D6 [6] = biological target: T2, CYP2D6; assay: Inhibition of catalytic activity of […] assessed as loss of native heme in hemochrome at 16 uM after <15 mins by HPLC analysis in presence of NADPH; assay type: ADME
Cytochrome P450 2C19 = Cytochrome P450 2C19 (Homo sapiens, UniProt P33261); assay: Drug metabolism assessed as CYP2C19 (unknown origin)-mediated retention time of metabolite by LC-MS/MS analysis in presence of NADPH; assay type: ADME
Chain of Cytochrome P450 2C19 (P33261 whole entry): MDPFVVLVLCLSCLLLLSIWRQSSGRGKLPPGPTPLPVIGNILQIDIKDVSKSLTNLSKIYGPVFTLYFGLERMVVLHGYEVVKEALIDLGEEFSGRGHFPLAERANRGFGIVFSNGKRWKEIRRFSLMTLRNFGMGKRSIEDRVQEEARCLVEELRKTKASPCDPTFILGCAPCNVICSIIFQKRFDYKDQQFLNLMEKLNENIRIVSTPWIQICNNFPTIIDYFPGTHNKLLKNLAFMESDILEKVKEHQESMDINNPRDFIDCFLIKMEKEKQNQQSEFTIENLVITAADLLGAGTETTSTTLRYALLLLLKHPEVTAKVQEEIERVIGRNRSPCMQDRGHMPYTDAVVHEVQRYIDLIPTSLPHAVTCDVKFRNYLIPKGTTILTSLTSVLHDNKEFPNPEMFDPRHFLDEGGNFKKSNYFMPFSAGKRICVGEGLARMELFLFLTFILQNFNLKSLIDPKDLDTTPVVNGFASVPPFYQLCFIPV

Cytochrome P450 2C9 = Cytochrome P450 2C9 (Homo sapiens, UniProt P11712); assay: Drug metabolism assessed as CYP2C9 (unknown origin)-mediated retention time of metabolite by LC-MS/MS analysis in presence of NADPH; assay type: ADME
Chain of Cytochrome P450 2C9 (P11712 whole entry): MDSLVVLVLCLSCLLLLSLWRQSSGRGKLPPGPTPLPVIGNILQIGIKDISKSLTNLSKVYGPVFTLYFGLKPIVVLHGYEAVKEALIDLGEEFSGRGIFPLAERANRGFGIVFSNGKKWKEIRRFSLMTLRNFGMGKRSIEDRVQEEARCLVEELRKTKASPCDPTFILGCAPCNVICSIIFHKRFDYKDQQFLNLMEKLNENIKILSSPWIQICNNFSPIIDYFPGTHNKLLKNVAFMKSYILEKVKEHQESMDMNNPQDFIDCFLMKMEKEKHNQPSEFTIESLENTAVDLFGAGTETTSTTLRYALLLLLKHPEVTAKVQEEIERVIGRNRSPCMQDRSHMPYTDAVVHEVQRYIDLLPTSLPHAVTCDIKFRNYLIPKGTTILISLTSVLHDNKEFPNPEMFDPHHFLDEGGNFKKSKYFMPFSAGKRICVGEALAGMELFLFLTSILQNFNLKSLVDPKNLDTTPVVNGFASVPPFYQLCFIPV

Cytochrome P450 2D6 [7] = biological target: T1, Cytochrome P450 2D6; assay: Drug metabolism assessed as human CYP2D6 with P450 reductase-mediated retention time of metabolite by LC-MS/MS analysis in presence of NADPH; assay type: ADME
Cytochrome P450 2D6 [8] = biological target: T1, Cytochrome P450 2D6; assay: Inhibition of CYP2D6 (unknown origin); assay type: ADME
Cytochrome P450 2D6 [9] = biological target: T1, Cytochrome P450 2D6; assay: Covalent binding affinity to human CYP2D6 with P450 reductase assessed per nmol of enzyme after 60 mins by protein precipitation and scintillation counting analysis in absence of NADPH; details: 1 h
Cytochrome P450 2D6 [10] = biological target: T1, Cytochrome P450 2D6; assay: Covalent binding affinity to human CYP2D6 with P450 reductase assessed per nmol of enzyme after 60 mins by protein precipitation and scintillation counting analysis in presence of NADPH; details: 1 h
Cytochrome P450 2D6 [11] = biological target: T1, Cytochrome P450 2D6; assay: as §1; assay type: ADME; details: recombinant enzyme, 0.25 h, 16 µM

SMILES | Ratio (Cytochrome P450 2D6 [1]) | Kd (Cytochrome P450 2D6 [2]) [nM] | inhibition at 0.25 h, 16 µM (CYP2D6 [3]) [%] | inhibition at 0.25 h, 16 µM (CYP2D6 [4]) [%] | inhibition at 0.25 h, 16 µM (CYP2D6 [5]) [%] | inhibition at 0.25 h, 16 µM (CYP2D6 [6]) [%] | Retention_time (Cytochrome P450 2C19) [min] | Retention_time (Cytochrome P450 2C9) [min] | Retention_time (Cytochrome P450 2D6 [7]) [min] | Ki (Cytochrome P450 2D6 [8]) [nM] | PB (Cytochrome P450 2D6 [9]) [nmol] | PB (Cytochrome P450 2D6 [10]) [nmol] | inhibition (INH) (Cytochrome P450 2D6 [11])
CCc1nc(C)c(CN2CCN(c3cc(C(F)(F)F)ccn3)CC2)[nH]1 | 99 |  |  |  |  |  |  |  |  |  |  |  | 
Fc1cnc(N2CCN(Cc3cnc(-c4ccccc4)[nH]3)CC2)nc1 | 3 | 390 | 90 | 25 | 15 | 25 | 17 | 17 | 17 | 550 | 1.95 | 3.15 | 
COc1ccc2c(c1)[C@]13CCCC[C@@H]1[C@H](C2)N(C)CC3 [DEXTROMETHORPHAN] |  |  |  |  |  |  |  |  |  |  |  |  | Active
